# Source: PubChem BioAssay AID1526 (The Scripps Research Institute Molecular Screening Center, 2009)
# Some of the results follow. Unmarked numbers belong to inactive results. Active and inactive are the calls of the source.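 How the source made its calls: active means activation above a set limit derived from the earlier primary screen (cut at about 12% in these data); inactive means the rest.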
# Target: Mucolipin-3 (Homo sapiens) (UniProt Q8TDD5)
# Assay: activators of mucolipin-3 cation channel – cell-based, HEK293 TRPML3-YFP, Fluo-8 calcium, triplicate, confirmation (AID 1526)
# Conditions: Fluo-8 calcium fluorescence, at 3 µM, stronger effect = higher value, 100% set by carbachol, 0% by DMSO
# In short: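 Test system: human TRPML3-YFP channel stably expressed in HEK293 cells; Compound: single nominal 3 µM dose per test compound; Incubation: calcium dye loading 1 h at 37 °C, fluorescence read 125 s; Detection: Fluo-8 calcium dye fluorescence; Measure: % activation from peak-to-basal fluorescence ratio, scaled between controls; Repeats: three replicate wells.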
# Chain of Mucolipin-3 (Homo sapiens) (Q8TDD5 whole entry, looked up): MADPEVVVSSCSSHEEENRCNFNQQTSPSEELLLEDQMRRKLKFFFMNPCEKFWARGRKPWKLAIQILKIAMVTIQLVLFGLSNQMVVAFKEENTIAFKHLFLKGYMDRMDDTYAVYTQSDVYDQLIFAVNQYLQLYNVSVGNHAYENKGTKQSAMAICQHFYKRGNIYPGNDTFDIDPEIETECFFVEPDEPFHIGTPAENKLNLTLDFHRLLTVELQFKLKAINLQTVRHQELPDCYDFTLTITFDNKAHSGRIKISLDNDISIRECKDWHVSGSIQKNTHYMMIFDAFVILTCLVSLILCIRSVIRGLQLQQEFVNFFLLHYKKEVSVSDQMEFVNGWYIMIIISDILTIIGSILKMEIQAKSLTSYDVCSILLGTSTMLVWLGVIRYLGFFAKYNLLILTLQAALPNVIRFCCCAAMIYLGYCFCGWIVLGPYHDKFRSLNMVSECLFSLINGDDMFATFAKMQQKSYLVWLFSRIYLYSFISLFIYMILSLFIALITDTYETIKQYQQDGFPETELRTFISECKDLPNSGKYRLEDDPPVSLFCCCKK
row,Structure (SMILES),activation
1,c1ccc2c(C[n+]3csc4ccccc43)cccc2c1,58% (active)
2,CCN(CC)S(=O)(=O)c1ccc2c3c(cccc13)C(=O)S2,10.5%
3,O=S(=O)(Nc1ccccc1N1CCOCC1)c1ccc(Cl)s1,63% (active)
4,COc1ccc(-c2noc(CN(C)S(=O)(=O)c3ccc(C)cc3)n2)cc1,111% (active)
5,Cc1cccc(C)c1N1CCN(S(=O)(=O)N2CCCCC2)CC1,79.3% (active)
6,COc1ccc(S(=O)(=O)N2CCCC2)c(C)c1C,13.6% (active)
7,CC1=CC(C)(C)N(C(=O)CSc2nnc(-c3ccccc3)o2)c2ccc(C)cc21,48.3% (active)
8,C=C(C)Cn1c(C)cc(C)c(S(=O)(=O)c2ccccc2C)c1=O,27.8% (active)
9,O=C(CC(O)(C(F)(F)F)C(F)(F)F)Nc1ccc(Cl)c(Cl)c1,13.9% (active)
10,CC1(C)CCCC2=C1CC1C(=O)N(c3ccccc3)C(=O)C1C2 (stereo not drawn),14.2% (active)
11,COc1ccccc1N(CC(=O)N1CCCCC1)S(=O)(=O)c1ccccc1,169% (active)
12,CCN(CC)C(=O)CC1(c2ccccc2OC)CCOC(C(C)C)C1 (stereo not drawn),14.7% (active)
13,COc1ccc(Cl)cc1N(CC(=O)N1CCCCC1)S(C)(=O)=O,71.9% (active)
14,COc1cc(/C=C(\C#N)c2nc3c(s2)CC(C)CC3)ccc1O (stereo not drawn),6.5%
15,COc1ccc(N(CCC#N)S(=O)(=O)c2ccc(Cl)cc2)cc1,9.45%
16,CCOC(=O)C1=C(NC(=S)NC(=O)c2ccccc2)c2ccccc2CC1(C)C,43.6% (active)
17,CCOc1ccc(S(=O)(=O)N2CCCCCC2)c2ccccc12,129% (active)
18,CC1CCCC(C)N1C(=O)CN1CCN(c2nc(-c3ccc(F)cc3)cs2)CC1 (stereo not drawn),20.4% (active)
